Here are results for five compounds from ChEMBL document CHEMBL3627719, “Discovery of bis-aryl urea derivatives as potent and selective Limk inhibitors: Exploring Limk1 activity and Limk1/ROCK2 selectivity through a combined computational study” (Bioorg Med Chem, 2015).

One assay concerns the target LIM domain kinase 1 (Homo sapiens, UniProt P53667). Description: Inhibition of LIMK1 (unknown origin) using 1 uM cofilin as substrate. In short, it runs like this:
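IC50 was determined in 10-dose mode using a 3-fold serial dilution series. Reactions contained ATP, cofilin as substrate, and Limk1 enzyme at 50 nM.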

The target in assay [1] is Rho-associated protein kinase 2 (Homo sapiens, UniProt O75116). Put plainly: Inhibition of ROCK2 (unknown origin) after 4 hrs using 1 uM STK2 as substrate. In short, it runs like this:
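HTRF kinase assay using STK2 substrate plus ATP in STK-buffer, with test compound pin-dispensed. Reaction ran 4 h at rt and was stopped with antibody and 62.5 nM streptavidin-XL in detection buffer. After a further 1 h at rt, plates were read in HTRF mode.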

Molecules are shown by their SMILES. Where only a bound is given, the exact number is not on record here.

Chain of Rho-associated protein kinase 2 (O75116 whole entry): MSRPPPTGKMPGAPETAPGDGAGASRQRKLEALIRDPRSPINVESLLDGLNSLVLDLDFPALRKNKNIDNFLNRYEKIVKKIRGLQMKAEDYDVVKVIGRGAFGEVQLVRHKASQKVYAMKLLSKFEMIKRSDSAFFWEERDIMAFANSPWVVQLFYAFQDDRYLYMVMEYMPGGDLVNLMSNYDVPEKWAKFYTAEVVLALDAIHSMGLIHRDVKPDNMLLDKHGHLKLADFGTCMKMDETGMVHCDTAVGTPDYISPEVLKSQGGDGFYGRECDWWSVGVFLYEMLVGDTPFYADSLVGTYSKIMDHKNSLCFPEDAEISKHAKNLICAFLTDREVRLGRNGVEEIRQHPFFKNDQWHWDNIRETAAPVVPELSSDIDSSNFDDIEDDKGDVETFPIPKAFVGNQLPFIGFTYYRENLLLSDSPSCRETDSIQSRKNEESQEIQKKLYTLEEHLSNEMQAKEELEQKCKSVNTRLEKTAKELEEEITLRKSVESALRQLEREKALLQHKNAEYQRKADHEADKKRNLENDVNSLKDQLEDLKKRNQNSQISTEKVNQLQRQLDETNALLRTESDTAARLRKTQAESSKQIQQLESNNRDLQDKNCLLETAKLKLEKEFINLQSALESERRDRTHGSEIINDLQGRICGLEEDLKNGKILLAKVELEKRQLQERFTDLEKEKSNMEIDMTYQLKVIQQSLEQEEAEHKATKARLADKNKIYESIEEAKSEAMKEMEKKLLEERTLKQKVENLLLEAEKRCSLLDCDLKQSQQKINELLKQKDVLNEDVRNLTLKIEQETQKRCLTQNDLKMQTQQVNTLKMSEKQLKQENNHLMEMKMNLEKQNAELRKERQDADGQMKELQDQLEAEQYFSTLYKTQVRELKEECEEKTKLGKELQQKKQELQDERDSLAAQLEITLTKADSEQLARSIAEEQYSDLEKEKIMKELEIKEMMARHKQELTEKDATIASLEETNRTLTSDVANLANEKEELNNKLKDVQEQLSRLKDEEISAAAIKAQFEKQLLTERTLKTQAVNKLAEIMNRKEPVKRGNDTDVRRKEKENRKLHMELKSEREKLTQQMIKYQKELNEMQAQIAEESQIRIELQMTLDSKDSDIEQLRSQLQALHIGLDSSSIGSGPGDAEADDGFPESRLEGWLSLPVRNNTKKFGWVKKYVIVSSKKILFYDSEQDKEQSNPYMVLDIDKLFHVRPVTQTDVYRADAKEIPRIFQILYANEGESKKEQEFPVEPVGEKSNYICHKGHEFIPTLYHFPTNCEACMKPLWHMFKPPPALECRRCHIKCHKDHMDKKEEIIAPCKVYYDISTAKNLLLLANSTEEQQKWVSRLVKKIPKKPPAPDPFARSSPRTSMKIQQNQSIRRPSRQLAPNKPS
Chain of LIM domain kinase 1 (P53667 whole entry, the tested form may be a part): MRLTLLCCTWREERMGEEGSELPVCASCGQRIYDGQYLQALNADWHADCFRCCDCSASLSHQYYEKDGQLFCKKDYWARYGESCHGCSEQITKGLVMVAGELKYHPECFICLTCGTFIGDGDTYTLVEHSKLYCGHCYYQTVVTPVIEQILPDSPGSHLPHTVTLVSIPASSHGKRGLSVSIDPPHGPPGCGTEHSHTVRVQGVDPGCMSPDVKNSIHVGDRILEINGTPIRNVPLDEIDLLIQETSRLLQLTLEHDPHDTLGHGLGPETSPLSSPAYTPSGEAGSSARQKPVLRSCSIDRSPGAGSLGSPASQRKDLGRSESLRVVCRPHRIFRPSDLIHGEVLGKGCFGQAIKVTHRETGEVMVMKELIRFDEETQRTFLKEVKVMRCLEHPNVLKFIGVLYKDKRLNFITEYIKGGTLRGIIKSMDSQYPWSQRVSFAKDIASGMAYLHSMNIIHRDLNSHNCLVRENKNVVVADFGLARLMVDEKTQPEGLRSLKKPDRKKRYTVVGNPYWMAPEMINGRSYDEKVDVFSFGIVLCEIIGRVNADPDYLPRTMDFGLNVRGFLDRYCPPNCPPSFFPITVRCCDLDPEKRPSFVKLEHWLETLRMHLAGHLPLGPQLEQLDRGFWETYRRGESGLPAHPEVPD

As for `Cc1c[nH]c2ncnc(-c3ccc(NC(=O)Nc4cncnc4)c(F)c3)c12`, the IC50 at LIM domain kinase 1 came to 55 nM; in assay [1], 1020 nM.
Taken in the same sequence, the figures for `Cc1cc(NC(=O)Nc2ccc(-c3ncnc4[nH]cc(C)c34)cc2F)ccn1` were 19 nM and 2010 nM.
Taken in the same sequence, the figures for `Cc1c[nH]c2ncnc(-c3ccc(NC(=O)N(CCO)c4ccccc4)c(F)c3)c12` were 85 nM and 4510 nM.
Turning to `COc1ccc(NC(=O)Nc2ccc(-c3ncnc4[nH]cc(C)c34)cc2F)cc1`, the results for the half-maximal inhibitory concentration (IC50) (against LIM domain kinase 1; in assay [1]) were 10 nM and more than 20000 nM, respectively.
Taken in the same sequence, the figures for `Cc1ccc(NC(=O)Nc2ccc(-c3ncnc4[nH]cc(C)c34)cc2F)cn1` were 11 nM and 2110 nM.

By IC50 is commonly meant the concentration at which inhibition is half-maximal. A low value points to inhibition by little substance.
